# Screening results as filed in PubChem BioAssay.
# Shown are actives, neighbours in structure and some others; about 1.5% of the full set was active somewhere.
# CXCR6 inh: inhibitors of human CXCR6 receptor. CHO-K1 PathHunter CXCR6 beta-arrestin, luminescence. AID 602244. inhibition, % at 20 µM. 0.36% of 360,000 active; in the data active = inhibition above about 34%, passing the limit was not always enough;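 note: antagonist mode with CXCL16 agonist at 10 nM final; 0% = 10 nM CXCL16 with DMSO and 100% = unstimulated wells without agonist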
# CCR6 antagonist: CCR6 (human) receptor antagonism; P51684; CHO-K1 CCR6 PathHunter beta-arrestin, luminescence, CCL20-stimulated; inhibition, % at 20 µM; 0.49% of 340,000 active; AID 493098;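 active = compounds whose inhibition of the agonist-driven luminescence signal at 20 µM reaches about 50%, limit read from the data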;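 note: cells stimulated with CCL20 at 14 nM final; plate controls were DMSO with CCL20 for no effect and DMSO without agonist for full effect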
# Target sequence (P51684 whole entry, looked up): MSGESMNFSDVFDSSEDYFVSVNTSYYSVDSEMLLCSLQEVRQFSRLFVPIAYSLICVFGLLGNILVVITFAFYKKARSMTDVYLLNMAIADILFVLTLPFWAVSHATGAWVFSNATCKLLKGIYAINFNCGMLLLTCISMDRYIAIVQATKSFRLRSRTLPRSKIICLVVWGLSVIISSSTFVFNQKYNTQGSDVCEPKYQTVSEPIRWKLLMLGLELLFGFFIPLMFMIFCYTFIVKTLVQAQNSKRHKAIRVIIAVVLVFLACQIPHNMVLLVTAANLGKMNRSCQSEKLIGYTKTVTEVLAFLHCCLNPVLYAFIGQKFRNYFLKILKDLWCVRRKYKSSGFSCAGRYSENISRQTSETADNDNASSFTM
# APJ agonist: APJ receptor agonism. activation, % at 20 µM. P35414. CHO-K1 APJ PathHunter beta-arrestin, luminescence; 0% DMSO wells, 100% apelin. AID 2520. 0.11% of 330,000 active;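 active = activation more than six SD over the plate average, tested at 20 µM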;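 note: 0% = DMSO alone and 100% = apelin-13 at 10 nM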
#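 assay system = CHO-K1 APJ beta-arrestin complementation cell line | input = cell density 1000 per well | dosing = compound 20 µM once, DMSO 1% | timing = compound 90 min 25 °C, reagent 1 h | measured by = luminescence from split beta-galactosidase complementation, Galacton Star/Emerald II substrate | read-out basis = APJ agonist activity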
# APJ antag: APJ receptor antagonism; P35414; CHO-K1 APJ beta-arrestin complementation, luminescence; inhibition, % at 20 µM; 0.32% of 330,000 active; AID 2521;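 active = inhibition above about 40% at 20 µM, limit read from the data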;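 note: cells challenged with 10 nM apelin-13 agonist together with compound; plate controls were apelin-13 plus DMSO wells for no effect and DMSO wells lacking apelin-13 for full effect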
# EBI2 block: antagonists of human EBI2 receptor | P32249 | EBI2 beta-arrestin recruitment, luminescence, 7a,25-OHC stimulated | inhibition, % at 5 µM | 0.81% of 360,000 active | AID 651636; in the data active = inhibition above about 38%;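 note: enzyme fragment complementation signal reports receptor beta-arrestin coupling in cells; 0% = agonist plus DMSO wells and 100% = wells without agonist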
# * marks the source's active call; other numbers are inactive results; nt = no result shown; ! = not active in a repeat.
SMILES,CXCR6 inh,CCR6 antagonist,APJ agonist,APJ antag,EBI2 block
O=C(Nc1ccccc1C(F)(F)F)c1ccc(CN2CCC(Cc3ccccc3)CC2)cc1,16.4,4.3,-3.8,3.0,0.2
Cc1[nH]c2ccccc2c1C(C#N)(C#N)C1C(=O)c2ccccc2C1=O,43.3*,44.6,-3.5,12.1,-23.6
Cc1cc(C(=O)N/N=C/c2cc(Cl)cc([N+](=O)[O-])c2O)c2ccccc2n1,22.9,34.9,-5.6,12.1,54.2*
CCOC(=O)c1ccc(Nc2nc(C)cc(C)n2)cc1,1.3,0.4,nt,nt,27.6
Cc1ccc(O)c(C2=NNC(c3ccc(Cl)cc3)C2)c1 (stereo unspecified),17.2,18.4,-3.6,70.3*,1.9
O=C(NNC1=C(C(=O)C(F)(F)F)CCC1)c1ccccc1O,7.4,-6.2,-5.4,-0.8,8.2
CN1CCN(C2=C(Cl)C(=O)C(c3cnc(N4CCCCC4)s3)=C(Cl)C2=O)CC1,29.5,74.2*,11.4,11.2,-2.3
Cc1ccc(C)c2sc(NC(=O)c3nc4ccccc4s3)nc12,38.3,50.6*,-3.3,16.1,1.6
Cc1cccc2c(N=Nc3ccc(S(=O)(=O)Nc4cccc(Cl)c4)cc3[N+](=O)[O-])c(O)[nH]c12,18.7,58.1*,-3.2,13.8,1.8
O=C(NC(=S)N1CCN(c2ccc(Cl)cc2[N+](=O)[O-])CC1)c1cccs1,43.2*,nt,nt,nt,-4.6
Cc1[nH]c2ccccc2c1CC#N,1.5,11.1,-1.6,11.8,-7.9
COc1cccc(C(=O)Nc2ccc3ccccc3c2)c1,-5.8,3.0,1.6,6.5,13.2
O=C(Nc1cccc(C(F)(F)F)c1)C1CCN(S(=O)(=O)c2ccc(N3CCCC3=O)cc2)CC1,0.8,21.8,8.5,-10.5,-0.9
Cn1cccc1Cc1nnc(SCC(=O)NCCc2ccccc2)n1C,-4.9,-4.6,-2.3,2.0,-6.1
COc1ccc(N2C(=O)C3CCCN3C2=S)cc1 (stereo unspecified),8.2,-11.2,-1.3,11.4,-1.4
CC/C(=C\C1CCCCC1)C(NP(=O)(c1ccccc1)c1ccccc1)c1ccccc1 (stereo unspecified),43.7*,35.0,-1.8,20.7,-21.6
COc1cccc(/C=N/Nc2ccc([N+](=O)[O-])cc2)c1O,12.4,34.7,-2.7,14.9,15.0
CC[n+]1c(/C=C/c2ccc(N(C)C)cc2)ccc2ccccc21,38.8,54.7*,nt,nt,8.1
ON1C2CCCCC2N(O)C1c1c(F)c(F)c(F)c(F)c1F (stereo unspecified),17.5,52.7*,-11.9,30.4,-1.4
O=C(NCc1ccccc1)C12CC3CC(CC(Br)(C3)C1)C2,0.6,6.8,-3.3,-1.7,-7.6
Cc1ccc(Cl)cc1N1CCN(C(=O)c2cc3c(=O)n(C)c4ccccc4c3n2C)CC1,5.5,1.7,13.3*,-27.2,33.1
O=S1(=O)CC(N2CC=CC2)CN1Cc1cn(Cc2ccc(F)cc2)nn1 (stereo unspecified),-4.6,nt,nt,nt,-8.1
COc1ccc(N(C(=O)Cn2nnc(-c3ccc(Cl)cc3)n2)C(C(=O)NCC2CCCO2)c2ccncc2)cc1 (stereo unspecified),4.6,-0.2,-2.1,1.1,9.1
Clc1ccc(/C=C/c2ncc3ccccn23)cc1,6.8,1.3,1.4,-20.4,20.9
CC1=NN(c2ccccc2)C(=O)/C1=C/C=C/c1ccc(N(C)C)cc1,70.9*,89.3*,nt,nt,55.6*
SMILES,CXCR6 inh,CCR6 antagonist,APJ agonist,APJ antag,EBI2 block
COc1ccccc1CNC(=O)c1cc2c(=O)[nH]c3ccccc3c2n1C,nt,nt,-2.8,-1.0,nt
COc1ccccc1CNC(=O)C(NS(=O)(=O)c1ccc2c(c1)OCCO2)C(C)C (stereo unspecified),-2.5,-5.7,-3.7,-1.9,-1.3
CCC(O)(CC)C(=O)N/N=C/c1cc(Br)cc(Br)c1O,14.2,22.9,-8.4,8.3,63.6*
N#C/C(=C\c1ccc(N2CCOCC2)o1)C(=O)NCCc1ccccc1,7.2,7.1,-2.5,16.6,8.4
O=S(=O)(N1CCCCC1)N1CCN(CC(O)COc2ccc3cc(Br)ccc3c2)CC1 (stereo unspecified),-13.1,0.2,4.0,-18.7,89.6*
CC(C)(CC(=O)O)CC(=O)N1CCCN(c2nccc(C(F)(F)F)n2)CC1,3.2,9.1,-2.4,4.9,-6.1
CC1=NNC(=O)/C1=C\c1cn(-c2ccccc2)nc1-c1ccc(F)cc1,-3.9,8.9,nt,nt,86.1*
Cc1c(CCOC(=O)C2C3CC4CC(C3)CC2C4)sc[n+]1CC(=O)c1ccc(Br)cc1 (stereo unspecified),3.2,53.5*!,-9.7,17.4,8.7
CCN(CC)c1ccc(C(=C2C=CC(=[N+](CC)CC)C=C2)c2ccc(N(CC)CC)cc2)cc1,108.5*,113.8*,nt,nt,19.6
COc1ccc(C(=O)/C=C/C(=O)N(CC(=O)NC2CCCCC2)Cc2ccccc2OC)c(O)c1,63.8*,83.5*,nt,nt,28.9
CCN1/C(=C\C=C2\C(=O)N(c3ccccc3)C(=S)N2C)Sc2ccccc21,40.5*,63.3*,nt,nt,25.4
COc1ccc([N+](=O)[O-])c(S(=O)(=O)c2ccccc2)n1,59.2*,65.2*,-5.5,34.3,-3.9
COCCNC(=O)/C(C#N)=C/c1ccc(N2CCOCC2)o1,52.1*,19.1,-0.3,0.4,-9.3
O=[N+]([O-])c1ccc2[nH]c(O)c(N=NC(=S)Nc3cccnc3)c2c1,42.2*,69.7*,-4.1,34.2,30.2
COc1cc(/C=C2\SC(=S)N(c3cccnc3)C2=O)ccc1O,65.4*,74.8*,-8.9,52.8*,5.9
CCCCCCN1C=C/C(=C\C=C(C#N)C#N)c2ccccc21,61.4*,76.5*,-6.8,65.2*,37.7
Cn1c2ccc(F)cc2c2nnc(SCCN3CCOCC3)nc21,-2.2,3.8,-1.6,18.0,0.8
CCn1nccc1C(=O)Nc1ccc(C(=O)OC(C)C)cc1,0.8,11.8,0.0,-5.8,6.6
